Laboratory results reported in ChEMBL document CHEMBL1150419, “Structure-activity relationships of a peptide inhibitor of the human FcRn:human IgG interaction” (Bioorg Med Chem, 2008).

Key:
[1] = molecular target: T1, IgG receptor FcRn large subunit p51 (Homo sapiens, UniProt P55899); test: Binding affinity to human FcRn at pH 6 by surface plasmon resonance assay
Outline: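 Soluble human FcRn coupled to the dextran surface of a CM5 chip; peptide dilutions flowed over the chip. The equilibrium response at each dilution was plotted against concentration and fitted to a steady-state affinity model to give Kd.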

[2] = molecular target: T1, IgG receptor FcRn large subunit p51; test: Inhibition of human IgG binding to soluble human FcRn by ELISA
Outline: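 Biotinylated soluble human FcRn immobilized on neutravidin plates, incubated with hIgG (3 nM, constant) and peptide at varying concentrations for 2 h at 37 °C. After washing, bound hIgG detected with peroxidase-conjugated hIgG-specific Fab fragments.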

T1 sequence (P55899 whole entry): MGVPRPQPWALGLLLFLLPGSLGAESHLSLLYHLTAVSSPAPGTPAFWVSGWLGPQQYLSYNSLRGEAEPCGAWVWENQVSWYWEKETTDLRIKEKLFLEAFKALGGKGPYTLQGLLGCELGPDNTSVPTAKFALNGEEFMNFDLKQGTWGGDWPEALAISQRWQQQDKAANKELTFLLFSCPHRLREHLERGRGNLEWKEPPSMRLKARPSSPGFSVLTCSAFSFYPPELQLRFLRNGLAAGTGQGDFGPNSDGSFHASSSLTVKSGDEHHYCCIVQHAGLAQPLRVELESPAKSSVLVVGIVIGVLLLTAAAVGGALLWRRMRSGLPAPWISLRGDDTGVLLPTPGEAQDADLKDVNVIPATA

Compound | Kd [1] [µM] | IC50 [2] [µM]
CC(C)C[C@H](NC(=O)CN1CCCC[C@@H](NC(=O)[C@H](Cc2ccccc2)NC(=O)[C@H](Cc2cnc[nH]2)NC(=O)CNC(=O)[C@@H](NC(=O)[C@H](NC(=O)[C@H](Cc2ccccc2)NC(=O)[C@@H](N)CCCNC(=N)N)C(C)(C)S)[C@@H](C)O)C1=O)C(=O)N[C@@H](Cc1ccc(O)cc1)C(=O)N1CCC[C@H]1C(=O)N[C@@H](CS)C(=O)O | 0.103 | 0.64
CC(C)C[C@H](NC(=O)CN1CCC[C@H](NC(=O)[C@H](Cc2ccccc2)NC(=O)[C@H](Cc2cnc[nH]2)NC(=O)CNC(=O)[C@@H](NC(=O)[C@H](NC(=O)[C@H](Cc2ccccc2)NC(=O)[C@@H](N)CCCN=C(N)N)C(C)(C)S)[C@@H](C)O)C1=O)C(=O)N[C@@H](Cc1ccc(O)cc1)C(=O)N1CCC[C@H]1C(=O)N[C@@H](CS)C(=O)O | 0.67 | 7.2
CC(C)C[C@H](NC(=O)CNC(=O)CNC(=O)[C@H](Cc1ccccc1)NC(=O)[C@H](Cc1cnc[nH]1)NC(=O)CNC(=O)[C@@H](NC(=O)[C@@H](NC(=O)[C@H](Cc1ccccc1)NC(=O)[C@H](CCCNC(=N)N)NC(=O)[C@@H](N)CCC(N)=O)C(C)(C)S)[C@@H](C)O)C(=O)N[C@@H](Cc1ccc(O)cc1[N+](=O)[O-])C(=O)N1CCC[C@H]1C(=O)N[C@@H](CS)C(=O)N[C@@H](CC(N)=O)C(=O)NCC(=O)N1CCC[C@H]1C(=O)O | 290 | > 125
CC(C)C[C@H](NC(=O)CN1CCCC[C@@H](NC(=O)[C@H](Cc2ccccc2)NC(=O)[C@H](Cc2cnc[nH]2)NC(=O)CNC(=O)[C@@H](NC(=O)[C@@H](NC(=O)[C@H](Cc2ccccc2)NC(=O)[C@@H](N)CCCN=C(N)N)C(C)C)[C@@H](C)O)C1=O)C(=O)N[C@@H](Cc1ccc(O)cc1)C(=O)N1CCC[C@H]1C(=O)N[C@@H](C)C(=O)O | 2.3 | 23
CC(C)C[C@@H](C(=O)N[C@@H](Cc1ccc(O)cc1)C(=O)N1CCC[C@H]1C(=O)N[C@@H](CS)C(=O)O)N(C)C(=O)CN1CCC[C@@H](NC(=O)[C@H](Cc2ccccc2)NC(=O)[C@H](Cc2cnc[nH]2)NC(=O)CNC(=O)[C@@H](NC(=O)[C@H](NC(=O)[C@H](Cc2ccccc2)NC(=O)[C@@H](N)CCCNC(=N)N)C(C)(C)S)[C@@H](C)O)C1=O | 0.043 | 0.53
CC(C)C[C@H](NC(=O)CNC(=O)CNC(=O)[C@H](Cc1ccccc1)NC(=O)[C@H](Cc1cnc[nH]1)NC(=O)CNC(=O)[C@@H](NC(=O)[C@@H](NC(=O)[C@H](Cc1ccccc1)NC(=O)[C@H](CCCNC(=N)N)NC(=O)[C@@H](N)CCC(N)=O)C(C)(C)S)[C@@H](C)O)C(=O)N[C@@H](Cc1cccnc1)C(=O)N1CCC[C@H]1C(=O)N[C@@H](CS)C(=O)N[C@@H](CC(N)=O)C(=O)NCC(=O)N1CCC[C@H]1C(=O)O | 34 | 92
CC(C)C[C@H](NC(=O)CNC(=O)CNC(=O)[C@H](Cc1ccccc1)NC(=O)[C@H](Cc1cnc[nH]1)NC(=O)CNC(=O)[C@@H](NC(=O)[C@H](CCC(=O)O)NC(=O)[C@H](Cc1ccccc1)NC(=O)[C@H](CCCN=C(N)N)NC(=O)[C@@H](N)CCC(N)=O)[C@@H](C)O)C(=O)N[C@@H](Cc1ccc(O)cc1)C(=O)N1CCC[C@H]1C(=O)N[C@@H](CCCN)C(=O)N[C@@H](CC(N)=O)C(=O)NCC(=O)N1CCC[C@H]1C(=O)O | 15 | 80
CC(C)C[C@H](NC(=O)CNC(=O)CNC(=O)[C@H](Cc1ccccc1)NC(=O)[C@H](Cc1cnc[nH]1)NC(=O)CNC(=O)[C@@H](NC(=O)[C@H](CCC(=O)O)NC(=O)[C@H](Cc1ccccc1)NC(=O)[C@H](CCCNC(=N)N)NC(=O)[C@@H](N)CCC(N)=O)[C@@H](C)O)C(=O)N[C@@H](Cc1ccc(O)cc1)C(=O)N1CCC[C@H]1C(=O)N[C@@H](CCN)C(=O)N[C@@H](CC(N)=O)C(=O)NCC(=O)N1CCC[C@H]1C(=O)O | 22 | 86
CC(C)C[C@H](NC(=O)CNC(=O)CNC(=O)[C@H](Cc1ccccc1)NC(=O)[C@H](Cc1cnc[nH]1)NC(=O)CNC(=O)[C@@H](NC(=O)[C@@H](NC(=O)[C@H](Cc1ccccc1)NC(=O)[C@H](CCCN=C(N)N)NC(=O)[C@@H](N)CCC(N)=O)C(C)(C)S)[C@@H](C)O)C(=O)N[C@@H](Cc1ccc(N)cc1)C(=O)N1CCC[C@H]1C(=O)N[C@@H](CS)C(=O)N[C@@H](CC(N)=O)C(=O)NCC(=O)N1CCC[C@H]1C(=O)O | 34 | 110
CC(C)C[C@H](NC(=O)CNC(=O)CNC(=O)[C@H](Cc1ccccc1)NC(=O)[C@H](Cc1cnc[nH]1)NC(=O)CNC(=O)[C@@H](NC(=O)[C@H](CCC(=O)O)NC(=O)[C@H](Cc1ccccc1)NC(=O)[C@H](CCCNC(=N)N)NC(=O)[C@@H](N)CCC(N)=O)[C@@H](C)O)C(=O)N[C@@H](Cc1ccc(O)cc1)C(=O)N1CCC[C@H]1C(=O)N[C@@H](CN)C(=O)N[C@@H](CC(N)=O)C(=O)NCC(=O)N1CCC[C@H]1C(=O)O | 9.6 | 71
CC(C)C[C@H](NC(=O)CNC(=O)CNC(=O)[C@H](Cc1ccccc1)NC(=O)[C@H](Cc1cnc[nH]1)NC(=O)CNC(=O)[C@@H](NC(=O)[C@H](CCC(=O)O)NC(=O)[C@H](Cc1ccccc1)NC(=O)[C@H](CCCNC(=N)N)NC(=O)[C@@H](N)CCC(N)=O)[C@@H](C)O)C(=O)N[C@@H](Cc1ccc(O)cc1)C(=O)N1CCC[C@H]1C(=O)N[C@@H](CCCCN)C(=O)N[C@@H](CC(N)=O)C(=O)NCC(=O)N1CCC[C@H]1C(=O)O | 27 | 100
CC(C)C[C@H](NC(=O)CNC(=O)CNC(=O)[C@H](Cc1ccccc1)NC(=O)[C@H](Cc1cnc[nH]1)NC(=O)CNC(=O)[C@@H](NC(=O)[C@@H](NC(=O)[C@H](Cc1ccccc1)NC(=O)[C@H](CCCNC(=N)N)NC(=O)[C@@H](N)CCC(N)=O)C(C)(C)S)[C@@H](C)O)C(=O)N[C@@H](Cc1c(F)c(F)c(F)c(F)c1F)C(=O)N1CCC[C@H]1C(=O)N[C@@H](CS)C(=O)N[C@@H](CC(N)=O)C(=O)NCC(=O)N1CCC[C@H]1C(=O)O | 72 | > 125
CC(C)C[C@H](NC(=O)CN1CCC[C@@H](NC(=O)[C@H](Cc2ccccc2)NC(=O)[C@H](Cc2cnc[nH]2)NC(=O)CNC(=O)[C@@H](NC(=O)[C@@H](NC(=O)[C@H](Cc2ccccc2)NC(=O)[C@@H](N)CCCNC(=N)N)C(C)(C)S)[C@@H](C)O)C1=O)C(=O)N[C@@H](Cc1ccc(O)cc1)C(=O)N1CCC[C@H]1C(=O)N[C@@H](CS)C(=O)O | 0.16 | 0.66
CC(C)C[C@@H](C(=O)N[C@@H](Cc1ccc(O)cc1)C(=O)N1CCC[C@H]1C(=O)N[C@@H](CS)C(=O)O)N(C)C(=O)CN(C)C(=O)CNC(=O)[C@H](Cc1ccccc1)NC(=O)[C@H](C)NC(=O)CNC(=O)[C@@H](NC(=O)[C@@H](NC(=O)[C@H](Cc1ccccc1)NC(=O)[C@@H](N)CCCNC(=N)N)C(C)(C)S)[C@@H](C)O | 9.9 | > 100
CC(C)C[C@@H](C(=O)N[C@@H](Cc1ccc(O)cc1)C(=O)N1CCC[C@H]1C(=O)N[C@@H](CS)C(=O)O)N(C)C(=O)CN1CCCC[C@@H](NC(=O)[C@H](Cc2ccccc2)NC(=O)[C@H](Cc2cnc[nH]2)NC(=O)CNC(=O)[C@@H](NC(=O)[C@H](NC(=O)[C@H](Cc2ccccc2)NC(=O)[C@@H](N)CCCNC(=N)N)C(C)(C)S)[C@@H](C)O)C1=O | 0.044 | 0.62
CC(C)C[C@@H](C(=O)N[C@@H](Cc1ccc(O)cc1)C(=O)N1CCC[C@H]1C(=O)N[C@@H](CS)C(=O)O)N(C)C(=O)CN(C)C(=O)CNC(=O)[C@H](Cc1ccccc1)NC(=O)[C@H](Cc1cscn1)NC(=O)CNC(=O)[C@@H](NC(=O)[C@@H](NC(=O)[C@H](Cc1ccccc1)NC(=O)[C@@H](N)CCCN=C(N)N)C(C)(C)S)[C@@H](C)O | 0.84 | 1.6
